# Test results as given in ChEMBL document CHEMBL2346596, “Spirocyclic β-site amyloid precursor protein cleaving enzyme 1 (BACE1) inhibitors: from hit to lowering of cerebrospinal fluid (CSF) amyloid β in a higher species” (J Med Chem, 2013).
# Assays:
# [1] = Free plasma concentration in Hartley guinea pig at 75 mg/kg, po formulated with 0.5% HPMC/0.5% Tween 80 after 5 hrs; assay type: ADME, organism-based, Cavia porcellus; parameters: dose 75 mg/kg, route oral; settings: in vivo
# Summary of the method: (§1)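 Male Hartley guinea pigs, 6−8 weeks, 250−350 g, 6−8 per group, given a single oral dose or vehicle at 4−5 mL/kg. Euthanized with euthasol 250 mg/kg ip at set times. Whole blood was taken post-mortem by cardiac puncture into EDTA and centrifuged at 4 °C. Plasma was stored at −20 °C for drug analysis.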
# [2] = Clearance in cynomolgus monkey liver microsomes at 1 uM after 20 mins by LC-MS/MS analysis in presence of NADPH; assay type: ADME, Macaca fascicularis, Microsome
# [3] = Clearance in human liver microsomes at 1 uM after 20 mins by LC-MS/MS analysis in presence of NADPH; assay type: ADME, Microsome
# [4] = Unbound brain-to-plasma concentration ratio in Hartley guinea pig at 75 mg/kg, po formulated with 0.5% HPMC/0.5% Tween 80 after 5 hrs; assay type: ADME, organism-based, Cavia porcellus; parameters: dose 75 mg/kg, route oral; settings: read-out: K(p,uu,brain)
# [5] = Drug uptake in Hartley guinea pig CSF at 75 mg/kg, po formulated with 0.5% HPMC/0.5% Tween 80 after 5 hrs; assay type: ADME, organism-based, Cavia porcellus, Cerebrospinal fluid; parameters: dose 75 mg/kg, route oral; settings: read-out: Drug uptake
# Summary of the method: (§2)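 Male Sprague–Dawley rats or male Hartley guinea pigs (6−8 weeks, 250−350 g), 6−8 per group, given vehicle or compound orally at 4−5 mL/kg. At set times after dosing, rats were killed by CO₂ and guinea pigs by ip euthasol (250 mg/kg). Plasma came from cardiac-puncture blood in EDTA. CSF was taken by cisterna magna puncture into 10% BSA and snap frozen.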
# [6] = Clearance in rat liver microsomes at 1 uM after 20 mins by LC-MS/MS analysis in presence of NADPH; assay type: ADME, Microsome
# [7] = Clearance in mouse liver microsomes at 1 uM after 20 mins by LC-MS/MS analysis in presence of NADPH; assay type: ADME, Microsome
# [8] = Free plasma concentration in Hartley guinea pig at 150 mg/kg, po formulated with 0.5% HPMC/0.5% Tween 80 after 5 hrs; assay type: ADME, organism-based, Cavia porcellus; parameters: dose 150 mg/kg, route oral; settings: in vivo; summary of the method: as §2
# [9] = Drug uptake in Hartley guinea pig CSF at 150 mg/kg, po formulated with 0.5% HPMC/0.5% Tween 80 after 5 hrs; assay type: ADME, organism-based, Cavia porcellus, Cerebrospinal fluid; parameters: dose 150 mg/kg, route oral; settings: read-out: Drug uptake
# Summary of the method: (§3)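 Male Hartley guinea pigs, 6–8 per group, were dosed orally at 4–5 mL/kg and euthanized with intraperitoneal euthasol at set times. CSF (40–100 μL) was collected post-mortem by cisterna magna puncture into tubes containing 10% BSA, then snap-frozen for analysis. Drug concentration was determined in the CSF; plasma and brain were also sampled.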
# [10] = Clearance in guinea pig liver microsomes at 1 uM after 20 mins by LC-MS/MS analysis in presence of NADPH; assay type: ADME, Cavia porcellus, Microsome; settings: read-out: CLH
# [11] = Free drug level in Hartley guinea pig brain at 75 mg/kg, po formulated with 0.5% HPMC/0.5% Tween 80 after 5 hrs; assay type: ADME, organism-based, Cavia porcellus; parameters: dose 75 mg/kg, route oral; settings: in vivo; summary of the method: as §2
# [12] = Free plasma concentration in Hartley guinea pig at 50 mg/kg, po formulated with 40/10/50 PEG/ethanol/H2O after 3 hrs; assay type: ADME, organism-based, Cavia porcellus; parameters: dose 50 mg/kg, route oral; settings: in vivo; summary of the method: as §1
# [13] = Drug uptake in Hartley guinea pig CSF at 50 mg/kg, po formulated with 40/10/50 PEG/ethanol/H2O after 3 hrs; assay type: ADME, organism-based, Cavia porcellus, Cerebrospinal fluid; parameters: dose 50 mg/kg, route oral; settings: read-out: Drug uptake; summary of the method: as §3
# [14] = Free plasma concentration in Hartley guinea pig at 150 mg/kg, po formulated with 40/10/50 PEG/ethanol/H2O after 3 hrs; assay type: ADME, organism-based, Cavia porcellus; parameters: dose 150 mg/kg, route oral; settings: in vivo; summary of the method: as §2
# [15] = Drug uptake in Hartley guinea pig CSF at 150 mg/kg, po formulated with 40/10/50 PEG/ethanol/H2O after 3 hrs; assay type: ADME, organism-based, Cavia porcellus, Cerebrospinal fluid; parameters: dose 150 mg/kg, route oral; settings: read-out: Drug uptake; summary of the method: as §3
# Plasma [16] = assay: Free plasma concentration in mouse at 10 mg/kg, po after 4 hrs; assay type: ADME, organism-based; parameters: dose 10 mg/kg, route oral; settings: in vivo
# [17] = Unbound brain-to-plasma concentration ratio in mouse at 10 mg/kg, po after 4 hrs; assay type: ADME, organism-based; parameters: dose 10 mg/kg, route oral; settings: brain and plasma (unbound), read-out: K(p,uu,brain)
# [18] = Oral bioavailability in mouse at 10 mg/kg; assay type: ADME, organism-based; settings: in vivo
# [19] = Clearance in mouse at 3 mg/kg, iv and 10 mg/kg, po; assay type: ADME, organism-based; settings: in vivo
# Plasma [20] = assay: Free plasma concentration in mouse at 10 mg/kg, po after 1 hr; assay type: ADME, organism-based; parameters: dose 10 mg/kg, route oral; settings: in vivo
# Brain [21] = assay: Free drug level in mouse brain at 10 mg/kg, po after 4 hrs; assay type: ADME, organism-based; parameters: dose 10 mg/kg, route oral; settings: in vivo
# Brain [22] = assay: Free drug level in mouse brain at 10 mg/kg, po after 1 hr; assay type: ADME, organism-based; parameters: dose 10 mg/kg, route oral; settings: in vivo
# [23] = Unbound brain-to-plasma concentration ratio in mouse at 10 mg/kg, po after 1 hr; assay type: ADME, organism-based; parameters: dose 10 mg/kg, route oral; settings: brain and plasma (unbound), read-out: K(p,uu,brain)
structure (smiles),measurement,setting,value
CN1C(=O)[C@]2(CC(C)(C)Cc3ccc(-c4cccnc4F)cc32)N=C1N,Cp(f),[1],304 nM
same,CLhep predicted at 1 µM,[2],12 mL/min/kg
same,CLhep predicted at 1 µM,[3],3 mL/min/kg
same,Kp uu at 5 h,[4],0.037
same,concentration at 5 h,[5],20 nM
same,CLhep predicted at 1 µM,[6],60 mL/min/kg
same,CLhep predicted at 1 µM,[7],24 mL/min/kg
same,Cp(f),[8],562 nM
same,concentration at 5 h,[9],247 nM
same,CLint scaled at 1 µM,[10],26 mL/min/kg
same,Drug uptake(free),[11],11 nM
CC1(C)Cc2ccc(-c3cncnc3)cc2[C@@]2(COC(N)=N2)C1,Cp(f),[12],3019 nM
same,CLhep predicted at 1 µM,[2],29 mL/min/kg
same,CLhep predicted at 1 µM,[3],3 mL/min/kg
same,CLhep predicted at 1 µM,[6],28 mL/min/kg
same,CLhep predicted at 1 µM,[7],23 mL/min/kg
same,concentration at 3 h,[13],888 nM
same,Cp(f),[14],6673 nM
same,concentration at 3 h,[15],5610 nM
same,CLint scaled at 1 µM,[10],12 mL/min/kg
CC1(C)Cc2ccc(-c3cncnc3)cc2C2(COC(N)=N2)C1 (racemic),Cp(f),Plasma [16],12 nM
same,Kp uu at 4 h,[17],1.1
same,bioavailability,[18],34%
same,CLhep predicted at 1 µM,[7],16 mL/min/kg
same,clearance,[19],126 mL/min/kg
same,Cp(f),Plasma [20],120 nM
same,Drug uptake(free),Brain [21],13 nM
same,Drug uptake(free),Brain [22],120 nM
same,Kp uu at 1 h,[23],1
CN1C(=O)C2(CC(C)(C)Sc3ccc(-c4cc(F)cc(Cl)c4)cc32)N=C1N (racemic),Cp(f),Plasma [16],3.6 nM
same,Kp uu at 4 h,[17],0.46
same,bioavailability,[18],52%
same,CLhep predicted at 1 µM,[7],47 mL/min/kg
same,clearance,[19],69 mL/min/kg
same,Cp(f),Plasma [20],2.2 nM
same,Drug uptake(free),Brain [21],1.6 nM
same,Drug uptake(free),Brain [22],0.7 nM
same,Kp uu at 1 h,[23],0.29
CN1C(=O)C2(CC(C)(C)Cc3ccc(-c4cccnc4F)cc32)N=C1N (racemic),Cp(f),Plasma [16],29 nM
same,Kp uu at 4 h,[17],0.18
same,bioavailability,[18],62%
same,CLhep predicted at 1 µM,[7],59 mL/min/kg
same,clearance,[19],67 mL/min/kg
same,Cp(f),Plasma [20],47 nM
same,Drug uptake(free),Brain [21],5.1 nM
same,Drug uptake(free),Brain [22],3.7 nM
same,Kp uu at 1 h,[23],0.08
CN1C(=O)C2(CC(C)(C)Oc3ccc(-c4cc(F)cc(Cl)c4)cc32)N=C1N (racemic),Cp(f),Plasma [16],32 nM
same,Kp uu at 4 h,[17],0.22
same,bioavailability,[18],79%
same,CLhep predicted at 1 µM,[7],15 mL/min/kg
same,clearance,[19],12 mL/min/kg
same,Cp(f),Plasma [20],42 nM
same,Drug uptake(free),Brain [21],7 nM
same,Drug uptake(free),Brain [22],3.8 nM
same,Kp uu at 1 h,[23],0.09
